Screens as filed in PubChem BioAssay.
STAT3 activator: IL-6 driven STAT3 reporter potentiators, primary screen, U3A cells, luciferase, luminescence, MLSCN library | IL-6 STAT3-luciferase reporter; 100% = signal with IL-6 EC80 alone | activation (% of control), % at 5.6 µM | 190,000 tested, 0.91% active;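 active = activation above the screen-wide mean of compound activation plus 3 SD, cut at about 130% in these data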;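 also: 0% = background luminescence of wells with medium and substrate only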
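Material: human U3A cells carrying STAT3-luciferase construct. Measured by: reporter luminescence signal. Timing: compound 1 h, then IL-6 6 h at 37 °C.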
FXIIa inh 1536: human FXIIa protease inhibitors, primary screen, biochemical, 1536-well. purified FXIIa, Boc-QGR-AMC fluorogenic substrate, 2 h. inhibition, % at 5 µM. AID 800, 2007. 220,000 tested, 0.3% active; in the data active = inhibition above about 40%;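 also: 0% = enzyme with no compound and 100% = blank without enzyme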
AHR act: AHR activators, primary screen, cell-based, luminescence, luciferase reporter, human; Aryl hydrocarbon receptor (Homo sapiens), P35869; AHR-responsive luciferase reporter cells; activation, % at 5 µM; 320,000 tested, 2.5% active; in the data active = activation above about 47%;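 also: 0% = vehicle wells and 100% = reference agonist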
FXIa inh: human FXIa protease inhibitors, primary screen, biochemical, 1536-well; Coagulation factor XI (Homo sapiens), P03951; purified FXIa, Boc-Glu-Ala-Arg-AMC fluorogenic substrate; inhibition, % at 5 µM; 220,000 tested, 0.14% active; AID 798, 2007;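 active = inhibition of at least 40%; inactive = inhibition below 40%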;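 also: fluorescence of freed AMC excited at 355 nm; 0% = enzyme without compound and 100% = no enzyme blank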
Target sequence (P03951 19-387 limits assumed): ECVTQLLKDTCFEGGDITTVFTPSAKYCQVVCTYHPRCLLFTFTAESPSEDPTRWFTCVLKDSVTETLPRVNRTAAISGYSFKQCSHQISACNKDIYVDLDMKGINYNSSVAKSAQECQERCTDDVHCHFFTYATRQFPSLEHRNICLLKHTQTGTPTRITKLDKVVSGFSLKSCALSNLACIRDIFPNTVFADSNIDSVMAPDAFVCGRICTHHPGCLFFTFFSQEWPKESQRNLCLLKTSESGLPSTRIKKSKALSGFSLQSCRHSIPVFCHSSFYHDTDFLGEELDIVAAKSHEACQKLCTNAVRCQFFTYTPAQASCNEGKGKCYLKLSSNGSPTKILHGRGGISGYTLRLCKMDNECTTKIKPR
Target sequence (P03951 388-625 limits assumed): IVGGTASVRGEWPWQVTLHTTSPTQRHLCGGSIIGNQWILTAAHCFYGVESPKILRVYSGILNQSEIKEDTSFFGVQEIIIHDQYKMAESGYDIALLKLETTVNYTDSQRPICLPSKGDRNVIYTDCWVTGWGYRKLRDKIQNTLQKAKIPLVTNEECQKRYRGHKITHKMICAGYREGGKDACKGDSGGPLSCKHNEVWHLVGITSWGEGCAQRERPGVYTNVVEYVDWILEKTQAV
hK5 inh: human KLK5 protease inhibitors, primary screen, biochemical, 1536-well; recombinant hK5, fluorogenic AMC substrate cleavage; inhibition, % at 5 µM; 210,000 tested, 0.59% active;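 active = inhibition of 40% or more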;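 also: 0% = enzyme controls without compound and 100% = no-enzyme blanks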
Thrombin inh: human alpha-thrombin inhibitors, primary screen, counter-screen for coagulation protease inhibitor project, biochemical, 1536-well, fluorogenic AMC substrate; inhibition, % at 5 µM; Boc-VPR-AMC fluorogenic substrate cleavage; AID 1046, 2008; Prothrombin (Homo sapiens), P00734; 220,000 tested, 0.26% active;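 active = inhibition at or above 40%; inactive = inhibition below 40%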;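 also: 0% = enzyme with no compound and 100% = wells without enzyme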
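Material: Human alpha-thrombin protein | Buffer or medium: pH 7.5 Tris-saline with Tween 20 | Reagent: Boc-VPR-AMC substrate, 15 µM final | Schedule: Reaction at ambient temperature | Detection: AMC fluorescence at 355 nm excitation and 460 nm emission | Evaluation: Percent inhibition scaled between no-compound controls and no-enzyme blanks | Controls: no-compound enzyme wells and no-enzyme blanks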
AHR act cf: AHR activators, confirmation, cell-based, luminescence, luciferase reporter, human. shares compounds with AHR act. 2,300 tested, 87% active. human cells, AHR-responsive luciferase reporter. activation, % at 9 µM. AID 2845, 2010; in the data active = activation above about 49%;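 also: HepG2 hepatoma cells carrying a DRE-driven firefly luciferase reporter; 0% = vehicle wells and 100% = reference agonist wells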
PXR counter: human PXR activators, counter-screen for AHR activator project, cell-based, luciferase luminescence. shares compounds with AHR act. cell-based PXR reporter. activation, % at 11.6 µM. 2,300 tested, 88% active. AID 434939, 2010; in the data active = activation above about 11%;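 also: human hepatoma DPX-2 cells expressing full-length human PXR; 0% = DMSO and 100% = reference agonist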
* = called active by the depositor; x = not tested or not shown. The list is not random: actives were taken first. Their share in the collection is about 3.5%.

SMILES	STAT3 activator	FXIIa inh 1536	AHR act	FXIa inh	hK5 inh	Thrombin inh	AHR act cf	PXR counter
CC(C)CCNC(=O)CCCC1=NS(=O)(=O)c2ccccc2N1	97	6	0	0	-13	-3	x	x
Cc1cccnc1NC(=O)NC(=O)c1ccc(C(C)(C)C)s1	x	8	7	-2	-1	-3	x	x
Cc1ccccc1/C=C1\Oc2ccccc2C1=O	x	x	99*	x	x	x	92*	98*
N/C(=N\OC(=O)c1ccc(Br)o1)c1ccccn1	96	-2	79*	-6	-18	5	29	22*
c1ccc(N2CCN(c3nc4cc5c(cc4s3)OCO5)CC2)cc1	66	9	1	8	-15	-4	x	x
Clc1ccc2[nH]c3c(NCCCN4CCOCC4)ncnc3c2c1	109	25	82*	16	-5	-1	40	37*
N#Cc1cn(CCOc2ccc(F)cc2)c2ccccc12	91	13	1	9	-7	2	x	x
CCOc1ccccc1CN1CCC(CO)(CCOc2ccccc2)CC1	103	9	4	1	0	-5	x	x
CCN(CC)CCNc1nc2cc(OC)c(OC)cc2c2nc(-c3ccccc3)nn12	119	14	90*	4	-7	3	17	5
CC(=O)Nc1cccc(N/C(N)=N/c2nc(C)cc(C)n2)c1	98	0	46	-4	-3	-11	x	x
CSc1nc2[nH]c3c(c2c2nnnn12)CCCC3	81	9	116*	-5	2	-3	107*	44*
O=C(Nc1ccc(C2=NCCN2)cc1)c1ccc(Cl)c(C(=O)Nc2ccc(C3=NCCN3)cc2)c1	x	5	-2	-4	-2	-3	x	x
O=C(NCCOc1ccccc1)C1Nc2ccc(C(F)(F)F)cc2C2c3ccccc3CC12 (stereo unspecified)	x	x	87*	x	x	x	7	78*
O=C1c2cccc3cccc(c23)C(=O)N1CCN1CCN(C(=S)Nc2ccc(Cl)cc2)CC1	109	18	97*	20	-2	-14	110*	65*
COc1ccc(-n2cc(C(=O)c3cc4ccccc4oc3=O)c(C(C)=O)n2)cc1	104	10	7	-1	-5	-1	x	x
Cn1nccc1C(=O)Oc1ccc(/C=N/NC(=O)c2ccccc2O)cc1	109	10	93*	3	10	-7	21	5
CC(C)Cn1c(/C=C/c2ccccc2)nc2ccccc21	98	-13	84*	-6	-27	-10	119*	68*
O=C(CSc1ncn[nH]1)Nc1nc(-c2ccccc2)ns1	112	-4	29	-12	-29	-18	x	x
Cc1ccc(C2Nc3ccccc3-c3nc4ccccc4n32)o1 (stereo unspecified)	108	-16	116*	-4	-54	-3	74*	53*
Cc1ccc2nc3c(cc2c1)c(NC(=O)c1cccnc1)nn3C	99	11	107*	7	34	11	118*	25*
C=CCNC(=S)N/N=C/c1ccc(-c2ccc(Br)cc2)o1	106	3	81*	3	-13	-4	132*	19*
COc1ccc(C(=O)N/C(=C\c2cn(C)c3ccccc23)C(=O)OCCN(C)C)cc1	x	13	100*	8	-5	-5	109*	94*
Cc1cccc(NC(=O)c2c(O)c3ccccc3n(C)c2=O)c1	x	x	40	x	x	x	x	x
CC(C)NS(=O)(=O)c1ccc(NC(=O)C(C)OC(=O)C2CCC2)cc1 (stereo unspecified)	x	x	2	x	x	x	x	x
S=C1NC(c2cccs2)=CC(c2ccc(Br)cc2)N1 (stereo unspecified)	115	19	117*	12	-12	0	111*	60*
